PREPL inh = PREPL enzyme inhibitors, primary screen, biochemical, fluorescence polarization; inhibition, % at 5.96 µM; AID 2751, 2010; recombinant PREPL, fluorescence polarization activity-based probe; 0.68% of 320,000 active;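 also: 0% = enzyme with DMSO and 100% = wells lacking enzyme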
Target sequence (Q4J6C6 whole entry, looked up): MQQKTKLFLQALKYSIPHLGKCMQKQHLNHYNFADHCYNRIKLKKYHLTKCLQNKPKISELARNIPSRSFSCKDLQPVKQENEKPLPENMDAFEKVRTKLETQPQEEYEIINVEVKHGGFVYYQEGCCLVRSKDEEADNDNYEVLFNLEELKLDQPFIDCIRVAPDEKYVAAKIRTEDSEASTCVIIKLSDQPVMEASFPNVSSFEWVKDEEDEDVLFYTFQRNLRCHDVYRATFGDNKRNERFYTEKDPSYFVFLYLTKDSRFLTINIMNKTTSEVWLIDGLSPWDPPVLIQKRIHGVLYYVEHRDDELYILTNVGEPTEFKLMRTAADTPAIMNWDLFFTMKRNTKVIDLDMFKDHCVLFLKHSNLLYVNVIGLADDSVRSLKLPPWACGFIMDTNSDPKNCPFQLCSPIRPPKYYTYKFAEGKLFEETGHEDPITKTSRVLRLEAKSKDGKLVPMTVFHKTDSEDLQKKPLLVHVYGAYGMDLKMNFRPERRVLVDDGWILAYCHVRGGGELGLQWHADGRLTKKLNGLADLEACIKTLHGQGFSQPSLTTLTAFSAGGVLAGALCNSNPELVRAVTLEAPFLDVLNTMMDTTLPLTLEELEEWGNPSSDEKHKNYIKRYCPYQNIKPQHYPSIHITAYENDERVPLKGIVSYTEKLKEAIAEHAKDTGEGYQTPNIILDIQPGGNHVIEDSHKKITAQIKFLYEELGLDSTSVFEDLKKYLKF
EBNA-1 inh = EBNA-1 DNA-binding inhibitors, primary screen, biochemical, fluorescence polarization | inhibition, % at 14.8 µM | 0.34% of 300,000 active | AID 1950, 2009; in the data active = inhibition above about 28%
UBC13 inh = UBC13 polyubiquitin chain formation inhibitors, primary screen, biochemical, TR-FRET, uHTS; Ubiquitin-conjugating enzyme E2 N (Homo sapiens), P61088; inhibition, % at 20 µM; 0.47% of 330,000 active; AID 485273, 2010; in the data active = inhibition above about 45%, passing the limit was not always enough
Apaf-1 inh = inhibitors of human Apaf-1 apoptosome, primary screen, biochemical, DEVD-Rh110 fluorescence, uHTS; Apoptotic protease-activating factor 1 (Homo sapiens), O14727; reconstituted apoptosome caspase-3 activity; inhibition, % at 20 µM; 0.71% of 330,000 active; active = inhibition of at least 40% at 20 µM;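 also: plate controls were DMSO wells for no effect and DEVD-CHO caspase inhibitor wells for full effect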
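Assay system: Apoptosome proteins | Medium: pH 7.5 Hepes buffer with CHAPS, BSA, DTT | Also added: Cytochrome c and DEVD-Rh110 substrate | Times: 30 min plus 50 min, RT | Detection: Rhodamine 110 fluorescence at Ex 480/Em 540 nm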
ZTA DNA inh = counter-screen for EBNA-1 inhibitors: inhibitors of Epstein-Barr virus ZTA; 0.15% of 320,000 active; AID 2234; P03206; ZTA-DNA binding, fluorescence polarization; inhibition, % at 11 µM; in the data active = inhibition above about 33%
PREPL confirm = human PREPL enzyme inhibitors, confirmation, biochemical, fluorescence polarization | shares compounds with PREPL inh | recombinant PREPL, fluorescence polarization activity probe | inhibition, % at 5.96 µM | 67% of 2,000 active;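 also: 0% = protein with DMSO and 100% = wells lacking protein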
* marks the source's active call; other numbers are inactive results; . = not tested or not shown. Only some compounds are listed: those with a hit (about 1.7% of all), similar ones and a draw of the others. Rule as the data show it, unless noted: active = inhibition above about 43%; inactive = the rest.

SMILES	PREPL inh	EBNA-1 inh	UBC13 inh	Apaf-1 inh	ZTA DNA inh	PREPL confirm
COc1ccccc1N(C)S(=O)(=O)c1ccc(C(=O)O)cc1	9.0	-3.0	-1.7	-3.8	-4.1	.
O=C(CSc1ccc(Cl)cc1)Nc1ccc(N2CCN(C(=O)c3ccco3)CC2)cc1	48.0*	23.7	3.5	13.9	-2.8	48.6*
COc1ccccc1-c1nc(C#N)c(N2CCN(c3ccccc3)CC2)o1	48.2*	-1.6	3.9	9.2	1.3	39.3
c1ccc(CNc2nc(-c3ccccn3)nc3ccccc23)cc1	67.3*	12.1	11.3	-1.7	-5.1	63.8*
CCC(=O)c1cc2c(C)cc(=O)oc2c(C)c1OC(C)=O	-5.0	12.3	34.6	3.8	0.7	.
Cc1csc(NC(=O)CSc2nc(C)nc3c2c(=O)n(C)c(=O)n3C)n1	-2.8	-1.3	7.5	7.8	8.4	.
Nc1[nH]nc2c1NN(c1ccc(Cl)cc1Cl)N2	43.5*	-10.8	-20.0	21.3	-12.2	12.5
COc1ccc(-c2[nH]nc3c2C(c2ccsc2)C(C#N)=C(N)O3)cc1 (stereo not given)	89.3*	5.6	4.2	-8.1	3.5	-14.7
Cc1ccccc1C1CC(c2ccc(F)cc2)Nc2nc(N)nn21 (stereo not given)	43.9*	3.2	2.8	-12.5	13.9	40.6
COc1ccc(Cl)cc1NC(=O)C/C(C)=N/NC(=O)Cc1ccccc1	-20.8	-13.3	-6.7	-2.0	-0.7	.
O=C(COc1ccc(Cl)cc1)Nc1ccc(N2CCN(C(=O)c3ccco3)CC2)cc1	48.6*	8.6	2.2	0.7	-4.5	48.2*
CCc1c(C)sc(NC(=O)c2cc(-c3cc(OC)ccc3OC)on2)c1C#N	-0.2	-2.5	10.9	-15.6	-14.3	.
CN1CCN(C2Cc3ccccc3Sc3cc(C(F)(F)F)ccc32)CC1 (stereo not given)	-21.3	-5.2	22.3	14.2	2.0	.
COC(=O)c1ccc(C23CC4(C2)[C@H](CN(C)[C@@H]4c2ccccc2)C3c2ccc(C(F)(F)F)cc2)cc1 (stereo not given in full)	-11.1	2.7	29.1	37.0	-22.4	.
COC(=O)/C(=C/Nc1ccccc1)[N+](=O)[O-]	9.0	7.5	-7.3	-14.9	4.0	.
COc1cccc(CN(CC2CCCO2)C(=O)c2cc3ccccc3oc2=O)c1 (stereo not given)	5.2	-9.4	-6.9	7.4	-8.5	.
COC(=O)c1c(Cl)c2n3ccccc3c(C)c(-c3ccccc3)c-2c1C(=O)OC	49.2*	-2.3	-26.8	16.4	-15.9	26.9
COc1ccc(Cn2c(SCc3cc(C)ccc3C)nc3cc(OC)c(OC)cc3c2=N)cc1	15.6	-6.0	43.8	34.6	12.1	.
CC(NS(=O)(=O)c1ccccc1)C(c1cccs1)N1CCN(c2ccccc2)CC1 (stereo not given)	11.3	-3.1	-0.4	11.4	-31.2	.
CN1CCN(C(c2cccc(C(F)(F)F)c2)c2nnnn2C(C)(C)C)CC1 (stereo not given)	43.4*	0.1	7.5	-13.8	9.8	31.7
O=C(CCNNC(=O)c1ccncc1)NCc1ccccc1	3.9	-4.3	7.6	-5.3	13.6	.
O=C(NCCc1ccccc1)c1ccc2c(c1)S(=O)(=O)c1cc(Cl)ccc1C2=O	56.2*	.	-18.7	17.2	1.1	19.5
Nc1ccc2nc(CCCCCCc3nc4ccc(N)cc4[nH]3)[nH]c2c1	41.8	18.4	6.5	0.3	18.5	.
CC1=CC(C)(C)Nc2ccc(OC(=O)CCN3C(=O)c4ccccc4C3=O)cc21	79.1*	-1.9	4.7	17.6	3.2	78.3*
COc1ccc(F)cc1CN1CCN(CC(=O)Nc2ccccc2C(=O)NC2CC2)CC1	5.6	.	4.7	7.2	-9.3	.
SMILES	PREPL inh	EBNA-1 inh	UBC13 inh	Apaf-1 inh	ZTA DNA inh	PREPL confirm
COc1ccc(C(=O)OCCc2sc[n+](CC(=O)c3ccccc3)c2C)cc1	26.1	9.1	2.8	27.1	-7.1	.
O=C1CN(c2ccc(Br)cc2)C(=O)N1CC(=O)N1CCCc2ccccc21	8.3	-3.6	-7.8	3.4	3.8	.
CCC1CCC2(CC1)NNC(=S)NN2	0.7	5.4	-1.0	-27.0	5.8	.
C=CCNC(=O)/C(C#N)=C/c1c(N2CCN(c3ccc(OC)cc3)CC2)nc2c(C)cccn2c1=O	57.1*	-0.1	5.4	20.6	7.9	49.5*
Cc1c(CCOC(=O)c2ccc([N+](=O)[O-])cc2)sc[n+]1CC(=O)c1ccccc1	62.8*	6.2	12.8	9.8	4.2	29.1
O=C1C=C(O)CC(c2ccc(Cl)c(Cl)c2)C1 (stereo not given)	-7.4	-4.0	2.7	-4.4	6.8	.
O=C(C[n+]1ccc(Cc2ccccc2)cc1)Nc1ccc([N+](=O)[O-])cc1Cl	55.9*	-7.4	13.2	3.4	-5.5	29.0
COc1cccc(CNc2ccc(N3CCC(C)CC3)cc2)c1OC	2.5	-0.1	3.6	4.7	-2.6	.
Cc1ccc(C(=O)Oc2coc(CSc3nnc(NC(=O)c4cccs4)s3)cc2=O)cc1	76.0*	17.8	-2.7	4.8	-7.5	85.4*
Cc1ccc(N2CC(C(=O)NCCS(=O)(=O)N3CCN(c4ccc(F)cc4)CC3)CC2=O)cc1 (stereo not given)	11.5	10.6	5.9	-19.2	13.9	.
COc1ccc(-n2c(CN3CCN(Cc4ccccc4)CC3)nc3ccc([N+](=O)[O-])cc3c2=O)c(OC)c1	50.7*	-10.6	6.6	-3.6	-2.2	38.0
COc1cc(NC(=O)CN2CCN(c3ccccc3F)CC2)c(C)cc1[N+](=O)[O-]	54.5*	-13.9	-10.4	0.3	-13.9	69.0*
C#CCOCCOCCOCCNc1nc(N2CCN(C(=O)CCCCCCCCCCNC(=O)[C@H]([C@@H](C)CC)n3cc(CCCCN=C(N)N)nn3)CC2)nc(N2CCN(C(=O)CCCCCCCCCCNC(=O)[C@H](CO)n3cc(CCCCCN)nn3)CC2)n1	54.5*	5.3	123.3*	85.1*	21.8	56.2*
Cc1c(CCOC(=O)c2cccc([N+](=O)[O-])c2)sc[n+]1CC(=O)c1ccccc1	50.7*	-8.0	11.2	8.4	-2.2	21.4
C[C@H]1CN=C2N(CCNC(=O)CCC3CCCCC3)[C@H](Cc3ccc(O)cc3)CN21	4.6	-0.2	10.2	-1.6	0.5	.
NCCCn1c(C(=O)c2cc(Cl)c(N)c(Cl)c2)c2ccc([N+](=O)[O-])cc2[n+]1[O-]	61.2*	-0.9	14.6	33.7	-3.8	69.5*
CC(C)(C)NC(=O)NC(=O)C[n+]1ccc(Cc2ccc([N+](=O)[O-])cc2)cc1	12.1	-8.0	9.7	8.1	9.5	.
